Published values of several laboratories.
Each line is one published result; the experiments were not run side by side.

SMILES	cell line	assay	conditions	IC50
Cc1ccc(-c2cc(-c3ccc4oc(=O)cc(C)c4c3O)nc(N)n2)cc1	KB	cell growth or viability, MTT	72 h	> 128 µg/mL
CC(C)C[C@H](NC(=O)[C@H](Cc1ccccc1)NC(=O)c1cnccn1)B(O)O	NCI-H1703	cell growth or viability, ATP luminescence	–	0.012 µM
COc1ccccc1-c1c(C)oc2cc(OC(=O)c3ccco3)ccc2c1=O	human Neutrophil	cell migration, inhibitor	–	0.43 µM
CCc1c2c(nc3ccc(O)cc13)-c1cc3c(c(=O)n1C2)COC(=O)[C@]3(O)CC	HCCLM3	cell growth or viability, MTT	72 h	3.08 µM
COc1ccccc1-c1c(C)oc2cc(OC(=O)c3cccs3)ccc2c1=O	human Neutrophil	cell migration, inhibitor	–	0.32 µM
Nc1ncc(-c2cnn(C3CCNCC3)c2)cc1-c1nnc(CC2CC2)o1	U-937	cell growth or viability, trypan blue	72 h	0.38 µM
COc1ccc(C(=O)C=Cc2ccc(OC)c(OC)c2)cc1	J774	cell growth or viability, MTT	24 h	100 µg/mL
O=C1CCCCC1C1C2C=CC=CC1C(CCCCOC1CCCCO1)=C2 (stereo not drawn)	U-937	cell growth or viability, flow cytometry	–	0.143 µM
Oc1ccc(Nc2nc(-c3ccc(Cl)cc3)cs2)cc1	UACC-903	cell growth or viability, MTS	24 h	> 100 µM
COc1cc(-c2ncn(/C=C\C(=O)OC(C)C)n2)cc(C(F)(F)F)c1	ML-2	cell growth or viability	72 h	0.099 µM
Cl.Oc1cccc2c1[nH]c1c(C3=CC4(O)CC/C=C\CCCCN5CCC3C3(CC6/C=C\CCCCN6C43)C5)nccc12 (single isomer, unassigned; (+))	KB	cell growth or viability, neutral red	48 h	0.69 µg/mL
N=C(N)c1ccc(OCCCCCOc2ccc(C(=N)N)cc2)cc1	J774	cell growth or viability, resazurin	48 h	23.8 µM
Cc1cc(=O)oc2ccc(-c3cc(-c4cccs4)nc(N)n3)c(O)c12	KB	cell growth or viability, MTT	72 h	> 128 µg/mL
N#CCCCC1=CC2C=CC=CC1C2C1CCCCC1=O (stereo not drawn)	U-937	cell growth or viability, flow cytometry	–	0.074 µM
Cc1cc(=O)oc2ccc(-c3cc(-c4cccc(Cl)c4)nc(N)n3)c(O)c12	KB	cell growth or viability, MTT	72 h	> 128 µg/mL
COc1ccccc1-c1c(C(F)(F)F)oc2cc(OC(=O)c3ccccc3)ccc2c1=O	human Neutrophil	cell migration, inhibitor	–	0.12 µM
O=C1CCCCC1C1C2C=CC=CC1C(C1CC1)=C2 (stereo not drawn)	U-937	cell growth or viability, flow cytometry	–	0.041 µM
COc1ccc(C=CC(=O)c2ccc(F)cc2)cc1OC	J774	cell growth or viability, MTT	24 h	100 µg/mL
COc1ccccc1-c1c(C(F)(F)F)oc2cc(OC(=O)C3CC3)ccc2c1=O	human Neutrophil	cell migration, inhibitor	–	0.36 µM
COc1cc(Nc2nccc(-c3cnn4nc(OC)ccc34)n2)cc(C(F)(F)F)c1	EFO-27	cell growth or viability, ATP luminescence	–	0.79 µM
COc1cc(OC)c(/C=C/S(=O)(=O)Nc2ccc(OC)c(N)c2)c(OC)c1	RF48	cell growth or viability, trypan blue	96 h	0.004 µM
O=C(N/N=C/c1c(O)ccc2ccccc12)c1cc(-c2ccc3ccccc3c2)n[nH]1	UACC-903	cell growth or viability, MTS	48 h	10.9 µM
O=C(Oc1ccc2c(=O)c(-c3ccccc3Cl)c(C(F)(F)F)oc2c1)c1cccs1	human Neutrophil	cell migration, inhibitor	–	0.08 µM
N#CCCC1=CC2C=CC=CC1C2C1CCCCC1=O (stereo not drawn)	U-937	cell growth or viability, flow cytometry	–	0.081 µM
Cc1cc(=O)oc2ccc(-c3cc(-c4cccc([N+](=O)[O-])c4)nc(N)n3)c(O)c12	KB	cell growth or viability, MTT	72 h	63.6 µg/mL
Cc1oc2cc(OC(=O)c3ccco3)ccc2c(=O)c1-c1nc2ccccc2n1C	human Neutrophil	cell migration, inhibitor	–	0.41 µM
CCCCCC/C=C1\CC2C=CC=CC1C2C1CCCCC1=O (stereo not drawn)	U-937	cell growth or viability, flow cytometry	–	0.034 µM
